Active and inactive are the calls of the source. The rule behind the calls is not given here.
Columns and labels:
Chymase [1] = target: T1, Chymase (Homo sapiens, UniProt P23946); experiment: Compound was evaluated for its inhibitory activity against human Serine protease chymase
T1 sequence (P23946 whole entry): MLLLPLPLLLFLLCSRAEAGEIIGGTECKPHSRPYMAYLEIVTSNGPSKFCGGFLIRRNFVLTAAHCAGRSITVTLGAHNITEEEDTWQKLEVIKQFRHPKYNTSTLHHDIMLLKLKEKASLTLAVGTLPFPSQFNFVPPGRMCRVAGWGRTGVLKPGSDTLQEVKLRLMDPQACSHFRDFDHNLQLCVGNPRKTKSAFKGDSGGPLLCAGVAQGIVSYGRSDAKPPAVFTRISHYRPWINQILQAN
In short: (§1)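 Purified human chymase preincubated with inhibitor (DMSO solution) for 30 min at 37 °C in 0.1 M Tris–HCl pH 8.0 with 1.8 M NaCl. Reaction started with succinyl-Ala-Ala-Pro-Phe-p-nitroanilide. Absorbance at 405 nm read after 2 h at 37 °C. IC50 calculated from inhibition of p-nitroaniline formation at each concentration.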

Serine protease 1 = target: T2, Serine protease 1 (Bos taurus, UniProt P00760); experiment: Compound was evaluated for its inhibitory activity against bovine pancreatic trypsin
T2 sequence (P00760 whole entry): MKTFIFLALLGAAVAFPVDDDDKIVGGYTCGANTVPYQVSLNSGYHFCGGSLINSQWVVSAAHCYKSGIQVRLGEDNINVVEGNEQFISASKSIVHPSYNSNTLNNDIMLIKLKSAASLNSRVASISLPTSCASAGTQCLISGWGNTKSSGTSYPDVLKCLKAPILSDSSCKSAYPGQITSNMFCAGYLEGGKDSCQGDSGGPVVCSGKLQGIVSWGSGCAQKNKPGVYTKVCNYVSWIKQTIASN
In short: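 Purified trypsin with a chromogenic substrate. Buffer 50 mM Tris-HCl pH 8.0 containing 2 mM CaCl2.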

[2] = Half life was determined; type: ADME; details: sodium methoxide 10 mM in methanol, 21 °C
In short: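 Chemical stability: 1 μmol compound added to 1 mL of 10 mM sodium methoxide in methanol, stirred at 21 °C. Aliquots removed every 2 h and analysed by reverse-phase HPLC to give t1/2.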

Neutrophil elastase = target: T3, Neutrophil elastase (Homo sapiens, UniProt P08246); experiment: Compound was evaluated for its inhibitory activity against human neutrophil elastase
T3 sequence (P08246 whole entry): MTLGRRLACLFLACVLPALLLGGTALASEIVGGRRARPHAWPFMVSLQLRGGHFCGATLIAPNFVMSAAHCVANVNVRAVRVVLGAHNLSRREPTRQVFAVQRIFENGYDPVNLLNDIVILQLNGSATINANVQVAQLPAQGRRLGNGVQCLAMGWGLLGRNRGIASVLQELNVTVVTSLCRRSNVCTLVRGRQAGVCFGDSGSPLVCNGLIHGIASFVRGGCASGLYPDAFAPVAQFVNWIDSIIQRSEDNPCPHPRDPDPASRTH
In short: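 Purified human neutrophil elastase with chromogenic substrate N-succinyl-Ala-Ala-Val-pNA. Buffer 50 mM Tris-HCl pH 8.0 containing 2 mM CaCl2.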

Prothrombin = Prothrombin (Homo sapiens, UniProt P00734); experiment: Compound was evaluated for its inhibitory activity against human thrombin
In short: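 Purified thrombin with a chromogenic substrate. Buffer 0.1 M Tris-HCl pH 8.0 containing 10 mM CaCl2 and 0.1 M NaCl.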

Plasminogen [3] = target: T4, Plasminogen (Homo sapiens, UniProt P00747); experiment: Compound was evaluated for its inhibitory activity against human plasmin
T4 sequence (P00747 97-580 limits assumed): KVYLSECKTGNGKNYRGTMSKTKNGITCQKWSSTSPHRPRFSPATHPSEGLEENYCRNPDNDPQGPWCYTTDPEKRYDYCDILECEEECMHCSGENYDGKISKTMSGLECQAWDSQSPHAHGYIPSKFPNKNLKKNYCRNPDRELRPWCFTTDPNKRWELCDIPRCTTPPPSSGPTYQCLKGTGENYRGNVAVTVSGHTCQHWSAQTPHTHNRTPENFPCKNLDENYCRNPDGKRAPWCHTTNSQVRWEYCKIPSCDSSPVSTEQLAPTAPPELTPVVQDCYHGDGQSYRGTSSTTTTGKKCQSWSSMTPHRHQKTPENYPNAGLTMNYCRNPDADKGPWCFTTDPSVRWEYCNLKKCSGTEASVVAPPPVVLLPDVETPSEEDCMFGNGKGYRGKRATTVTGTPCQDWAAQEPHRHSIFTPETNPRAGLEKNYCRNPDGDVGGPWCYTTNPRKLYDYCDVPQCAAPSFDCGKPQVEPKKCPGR
T4 sequence (P00747 581-810 limits assumed): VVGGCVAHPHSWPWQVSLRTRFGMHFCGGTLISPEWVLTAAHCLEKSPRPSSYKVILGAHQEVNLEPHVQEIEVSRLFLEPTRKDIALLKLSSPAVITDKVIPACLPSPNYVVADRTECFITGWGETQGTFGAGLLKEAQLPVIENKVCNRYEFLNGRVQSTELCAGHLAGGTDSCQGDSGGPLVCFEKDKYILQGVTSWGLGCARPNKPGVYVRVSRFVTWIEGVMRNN
In short: (§2)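 Purified human plasmin assayed with chromogenic substrate Chromozym PL. Buffer 50 mM Tris-HCl pH 7.5 containing 50 mM NaCl.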

Chymase [4] = target: T1, Chymase; experiment: Compound was evaluated for its inhibitory activity against human Serine protease chymase up to a concentration > 10000 nM; NA= not active; in short: as §1
Plasminogen [5] = target: T4, Plasminogen; experiment: Compound was evaluated for its inhibitory activity against human plasmin up to a concentration > 1000 nM; NA= not activity; details: in the assay text read “> 10000 nM” for “> 1000 nM”; in short: as §2
Cathepsin G = target: T5, Cathepsin G (Homo sapiens, UniProt P08311); experiment: Compound was evaluated for its inhibitory activity against human cathepsin G
T5 sequence (P08311 whole entry): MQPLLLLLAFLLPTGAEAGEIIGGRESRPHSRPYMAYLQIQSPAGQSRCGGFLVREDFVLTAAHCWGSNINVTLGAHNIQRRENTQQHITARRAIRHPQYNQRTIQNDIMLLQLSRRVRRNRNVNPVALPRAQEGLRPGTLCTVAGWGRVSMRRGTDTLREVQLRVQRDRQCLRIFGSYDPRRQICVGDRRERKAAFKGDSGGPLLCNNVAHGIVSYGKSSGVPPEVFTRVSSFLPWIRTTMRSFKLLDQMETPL

| Structure (SMILES) | IC50 (Chymase [1]) [nM] | IC50 (Serine protease 1) [nM] | IC50 (Neutrophil elastase) [nM] | IC50 (Prothrombin) [nM] | further results |
| --- | --- | --- | --- | --- | --- |
| O=C1N(c2ccc3c(c2)OCO3)C(=O)N1c1ccc2c(c1)OCO2 | 48 |  |  |  |  |
| CCOC(=O)CN1C(=O)N(CC(=O)OCC)C1=O |  |  |  |  | IC50 (Chymase [4]): Not Active |
| Cc1ccc(N2C(=O)N(c3ccc(C)cc3)C2=O)cc1 | 140 | 200 | 230 | 2300 | NA (Plasminogen [5]): inactive |
| CCN1C(=O)N(CC)C1=O |  | 39000 | 58 | 5600 | IC50 (Chymase [4]): Not Active; IC50 (Cathepsin G): 740 nM; IC50 (Plasminogen [3]): > 10000 nM |

The next lines start with results.

| IC50 (Chymase [1]) [nM] | IC50 (Serine protease 1) [nM] | IC50 (Neutrophil elastase) [nM] | IC50 (Prothrombin) [nM] | Structure (SMILES) | further results |
| --- | --- | --- | --- | --- | --- |
| 0.85 |  |  |  | O=C1N(Cc2ccc3c(c2)OCO3)C(=O)N1Cc1ccc2c(c1)OCO2 |  |
| 4 | 39 | 100 | 72 | O=C1N(Cc2ccccc2)C(=O)N1Cc1ccccc1 | half-life [2]: 9.5 h; IC50 (Plasminogen [3]): 2900 nM |
| 2.3 |  |  |  | COc1cccc(CN2C(=O)N(Cc3cccc(OC)c3)C2=O)c1 |  |
| 2 |  |  |  | COc1ccc(CN2C(=O)N(Cc3ccc(OC)cc3)C2=O)cc1 |  |

Reference: ChEMBL document CHEMBL1134118, “Inhibition of serine proteases: activity of 1,3-diazetidine-2,4-diones” (Bioorg Med Chem Lett, 2001)
